Calls of active or inactive are those of the source. No cut-off for these calls is given here.
Experiments:
[1] = biological target: Sodium-dependent serotonin transporter (Rattus norvegicus, UniProt P31652); test: Displacement of [3H]-citalopram from SERT in rat cortex tissue measured after 60 mins by microbeta scintillation counting analysis
Outline: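 Rat cortex tissue suspension with 1.0 nM [3H]-citalopram in 50 mM Tris pH 7.7, 150 mM NaCl, 5 mM KCl. Incubated 60 min at 24 °C, in duplicate. GF/B filtration, scintillation counting. One-site fit, Ki via Cheng–Prusoff with in-house Kd.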

[2] = Half life in human liver microsomes at 1 uM by LC-MS analysis; assay type: ADME, Microsome
Outline: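 Compound at 1 μM incubated at 37 °C with 1 mg/mL pooled human liver microsomes and 100 μM NADPH in 0.1 M potassium phosphate pH 7.4, after 5-min preincubation. Samples taken at 0, 5, 10, 15, 30 min and quenched in ice-cold acetonitrile with buspirone internal standard. No-NADPH controls were run. Parent measured by LC-ESI(+)-MS of [M+H+]; half-life reported.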

Mus musculus [3] = test: Induction of hypothermia in CD-1 mouse assessed as change in body temperature at 15 mg/kg, ip measured after 120 mins by thermometric method (reference value: -0.1 to 0.1 deg C); assay type: functional, organism-based
Outline: (§1)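 Male CD-1 mice (23–40 g), 6–8 per dose, given compound ip in 10% aqueous DMSO (10 mL/kg). Rectal temperature was read by thermometer 30, 60, 90 and 120 min after dosing. Results are expressed as change from basal temperature at experiment start. Analysis by Dunnett's test.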

Mus musculus [4] = test: Induction of hypothermia in CD-1 mouse assessed as change in body temperature at 5 mg/kg, ip measured after 120 mins by thermometric method; assay type: functional, organism-based; outline: as §1
[5] = biological target: 5-hydroxytryptamine receptor 7 (Homo sapiens, UniProt P34969); test: Displacement of [3H]-5-CT from recombinant human 5HT7 receptor expressed in HEK293 cells measured after 1 hr by microbeta scintillation counting analysis; assay type: cell-based
5-hydroxytryptamine receptor 7, sequence (P34969 whole entry): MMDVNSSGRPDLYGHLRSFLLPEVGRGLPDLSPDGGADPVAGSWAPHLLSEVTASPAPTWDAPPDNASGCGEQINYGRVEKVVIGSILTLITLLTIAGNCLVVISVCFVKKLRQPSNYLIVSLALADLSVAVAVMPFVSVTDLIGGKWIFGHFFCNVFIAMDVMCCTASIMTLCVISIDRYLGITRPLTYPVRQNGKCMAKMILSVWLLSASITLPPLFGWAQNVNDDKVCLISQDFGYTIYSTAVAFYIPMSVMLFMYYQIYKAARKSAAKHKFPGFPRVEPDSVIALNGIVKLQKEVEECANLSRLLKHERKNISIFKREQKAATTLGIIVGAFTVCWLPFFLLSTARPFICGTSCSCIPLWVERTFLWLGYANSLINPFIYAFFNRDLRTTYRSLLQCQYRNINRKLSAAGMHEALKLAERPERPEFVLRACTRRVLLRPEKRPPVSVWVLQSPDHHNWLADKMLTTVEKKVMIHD

Mus musculus [6] = test: Induction of hypothermia in CD-1 mouse assessed as change in body temperature at 15 mg/kg, ip measured after 60 mins by thermometric method (reference value: 0.1 deg C); assay type: functional, organism-based; outline: as §1
Mus musculus [7] = test: Induction of hypothermia in CD-1 mouse assessed as change in body temperature at 5 mg/kg, ip measured after 60 mins by thermometric method; assay type: functional, organism-based; outline: as §1
Mus musculus [8] = test: Induction of hypothermia in CD-1 mouse assessed as change in body temperature at 15 mg/kg, ip measured after 30 mins by thermometric method (Rvb <= 0.4 deg C); assay type: functional, organism-based; outline: as §1
Mus musculus [9] = test: Induction of hypothermia in CD-1 mouse assessed as change in body temperature at 20 mg/kg, ip measured after 60 mins by thermometric method; assay type: functional, organism-based; outline: as §1
Mus musculus [10] = test: Induction of hypothermia in CD-1 mouse assessed as change in body temperature at 20 mg/kg, ip measured after 120 mins by thermometric method; assay type: functional, organism-based; outline: as §1
[11] = biological target: 5-hydroxytryptamine receptor 6 (Homo sapiens, UniProt P50406); test: Displacement of [3H]-LSD from recombinant human 5HT6 receptor expressed in HEK293 cells measured after 1 hr by microbeta scintillation counting analysis; assay type: cell-based
5-hydroxytryptamine receptor 6, sequence (P50406 whole entry): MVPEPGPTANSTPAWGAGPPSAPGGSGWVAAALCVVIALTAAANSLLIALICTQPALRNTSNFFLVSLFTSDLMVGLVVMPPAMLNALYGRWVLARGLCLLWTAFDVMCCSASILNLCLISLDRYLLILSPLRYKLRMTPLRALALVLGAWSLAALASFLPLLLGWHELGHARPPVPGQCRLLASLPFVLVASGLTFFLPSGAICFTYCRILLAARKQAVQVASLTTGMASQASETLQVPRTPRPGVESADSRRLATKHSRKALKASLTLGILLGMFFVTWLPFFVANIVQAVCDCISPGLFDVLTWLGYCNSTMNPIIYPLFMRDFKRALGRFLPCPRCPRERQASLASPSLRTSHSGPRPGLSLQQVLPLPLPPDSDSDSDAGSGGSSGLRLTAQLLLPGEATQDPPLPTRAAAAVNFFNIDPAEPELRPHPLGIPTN

Mus musculus [12] = test: Induction of hypothermia in CD-1 mouse assessed as change in body temperature at 17.5 mg/kg, ip measured after 90 mins by thermometric method (reference value: -0.1 to 0.1 deg C); assay type: functional, organism-based; outline: as §1
Mus musculus [13] = test: Induction of hypothermia in CD-1 mouse assessed as change in body temperature at 20 mg/kg, ip measured after 90 mins by thermometric method; assay type: functional, organism-based; outline: as §1
Mus musculus [14] = test: Induction of hypothermia in CD-1 mouse assessed as change in body temperature at 20 mg/kg, ip measured after 30 mins by thermometric method; assay type: functional, organism-based; outline: as §1
Mus musculus [15] = test: Induction of hypothermia in CD-1 mouse assessed as change in body temperature at 17.5 mg/kg, ip measured after 30 mins by thermometric method (Rvb <= 0.4 deg C); assay type: functional, organism-based; outline: as §1
D(2) dopamine receptor = D(2) dopamine receptor (Homo sapiens, UniProt P14416); test: Displacement of [3H]-raclopride from recombinant human D2 receptor expressed in HEK293 cells measured after 1 hr by microbeta scintillation counting analysis; assay type: cell-based
D(2) dopamine receptor, sequence (P14416 whole entry): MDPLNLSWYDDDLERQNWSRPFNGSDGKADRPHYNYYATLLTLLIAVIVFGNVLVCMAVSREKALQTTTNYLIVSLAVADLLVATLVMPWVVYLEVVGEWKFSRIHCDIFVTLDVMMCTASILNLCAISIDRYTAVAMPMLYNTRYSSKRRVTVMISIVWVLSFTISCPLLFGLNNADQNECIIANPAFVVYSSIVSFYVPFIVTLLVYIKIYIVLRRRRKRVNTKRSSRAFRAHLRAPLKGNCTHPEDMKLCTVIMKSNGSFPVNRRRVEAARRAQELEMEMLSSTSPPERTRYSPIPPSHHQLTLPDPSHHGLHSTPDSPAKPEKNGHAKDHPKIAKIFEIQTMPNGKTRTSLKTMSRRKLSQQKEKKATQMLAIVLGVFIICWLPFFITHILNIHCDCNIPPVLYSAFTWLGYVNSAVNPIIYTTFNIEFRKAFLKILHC

Mus musculus [16] = test: Induction of hypothermia in CD-1 mouse assessed as change in body temperature at 17.5 mg/kg, ip measured after 60 mins by thermometric method (reference value: 0.1 deg C); assay type: functional, organism-based; outline: as §1
Mus musculus [17] = test: Induction of hypothermia in CD-1 mouse assessed as change in body temperature at 5 mg/kg, ip measured after 30 mins by thermometric method; assay type: functional, organism-based; outline: as §1
Mus musculus [18] = test: Induction of hypothermia in CD-1 mouse assessed as change in body temperature at 5 mg/kg, ip measured after 90 mins by thermometric method; assay type: functional, organism-based; outline: as §1
Mus musculus [19] = test: Induction of hypothermia in CD-1 mouse assessed as change in body temperature at 15 mg/kg, ip measured after 90 mins by thermometric method (reference value: -0.1 to 0.1 deg C); assay type: functional, organism-based; outline: as §1
[20] = biological target: 5-hydroxytryptamine receptor 2A (Homo sapiens, UniProt P28223); test: Displacement of [3H]-ketanserin from recombinant human 5HT2A receptor expressed in HEK293 cells measured after 1.5 hrs by microbeta scintillation counting analysis; assay type: cell-based
5-hydroxytryptamine receptor 2A, sequence (P28223 whole entry): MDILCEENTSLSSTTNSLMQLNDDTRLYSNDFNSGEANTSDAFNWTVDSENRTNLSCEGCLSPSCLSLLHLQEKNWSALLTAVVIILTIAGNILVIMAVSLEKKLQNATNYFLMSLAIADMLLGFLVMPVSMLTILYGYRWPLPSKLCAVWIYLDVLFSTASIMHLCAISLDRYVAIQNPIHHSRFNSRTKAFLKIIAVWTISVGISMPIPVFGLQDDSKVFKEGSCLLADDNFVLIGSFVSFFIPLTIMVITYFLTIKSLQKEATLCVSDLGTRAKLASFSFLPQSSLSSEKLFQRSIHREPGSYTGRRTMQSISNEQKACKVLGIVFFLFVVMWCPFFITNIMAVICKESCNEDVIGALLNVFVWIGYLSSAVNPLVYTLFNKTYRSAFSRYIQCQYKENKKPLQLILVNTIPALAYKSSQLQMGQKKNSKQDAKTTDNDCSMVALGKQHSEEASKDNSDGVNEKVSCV

[21] = biological target: T1, 5-hydroxytryptamine receptor 1A (Homo sapiens, UniProt P08908); test: Displacement of [3H]-8-OH-DPAT from recombinant human 5HT1A receptor expressed in CHO cell membranes measured after 60 mins by microbeta scintillation counting analysis
T1 sequence (P08908 whole entry): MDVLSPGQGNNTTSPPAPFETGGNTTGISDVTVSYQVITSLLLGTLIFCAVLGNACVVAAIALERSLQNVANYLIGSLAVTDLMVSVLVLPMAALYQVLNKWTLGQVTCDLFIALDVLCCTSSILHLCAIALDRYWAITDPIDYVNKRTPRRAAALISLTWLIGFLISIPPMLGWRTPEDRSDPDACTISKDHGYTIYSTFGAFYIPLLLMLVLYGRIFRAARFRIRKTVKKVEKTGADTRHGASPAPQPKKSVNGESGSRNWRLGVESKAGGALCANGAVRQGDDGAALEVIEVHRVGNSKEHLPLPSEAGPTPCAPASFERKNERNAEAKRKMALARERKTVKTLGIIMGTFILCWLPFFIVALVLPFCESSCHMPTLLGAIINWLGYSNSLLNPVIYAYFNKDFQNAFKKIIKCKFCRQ

Mus musculus [22] = test: Induction of hypothermia in CD-1 mouse assessed as change in body temperature at 17.5 mg/kg, ip measured after 120 mins by thermometric method (reference value: -0.1 to 0.1 deg C); assay type: functional, organism-based; outline: as §1
Mus musculus [23] = test: Antidepressant-like activity in CD-1 mouse assessed as decrease in immobility time at 20 mg/kg, ip measured after 30 mins by forced swim test; assay type: functional, organism-based
Outline: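 Male CD-1 mice (23–40 g), 6–8 per dose, given test agent ip in 10% aqueous DMSO (10 mL/kg) 30 min before test. Mice were placed singly in glass cylinders (25 cm high, 10 cm diameter) holding 20 cm water at 23 °C for 6 min. Immobility (passive floating) was timed over the last 4 min after a 2-min adaptation. Analysis by Dunnett's test.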

Mus musculus [24] = test: Induction of hypothermia in CD-1 mouse assessed as change in body temperature at 20 mg/kg, ip measured after 30 mins in presence of WAY100635 by thermometric method; assay type: functional, organism-based
Mus musculus [25] = test: Induction of hypothermia in CD-1 mouse assessed as change in body temperature at 20 mg/kg, ip measured after 60 mins in presence of WAY100635 by thermometric method; assay type: functional, organism-based
Mus musculus [26] = test: Inhibition of 8-OH-DPAT-induced hypothermia in CD-1 mouse assessed change in body temperature at 20 mg/kg, ip measured after 15 mins by thermometric method (reference value: -1.9 +/- 0.2 deg C); assay type: functional, organism-based
Mus musculus [27] = test: Inhibition of 8-OH-DPAT-induced hypothermia in CD-1 mouse assessed change in body temperature at 20 mg/kg, ip measured after 45 mins by thermometric method (reference value: -2.6 +/- 0.2 deg C); assay type: functional, organism-based
Mus musculus [28] = test: Inhibition of 8-OH-DPAT-induced hypothermia in CD-1 mouse assessed change in body temperature at 20 mg/kg, ip measured after 30 mins by thermometric method (reference value: -2.4 +/- 0.2 deg C); assay type: functional, organism-based
Mus musculus [29] = test: Inhibition of 8-OH-DPAT-induced hypothermia in CD-1 mouse assessed change in body temperature at 20 mg/kg, ip measured after 60 mins by thermometric method (reference value: -2.4 +/- 0.3 deg C); assay type: functional, organism-based

Sodium-dependent serotonin transporter, sequence (P31652 whole entry): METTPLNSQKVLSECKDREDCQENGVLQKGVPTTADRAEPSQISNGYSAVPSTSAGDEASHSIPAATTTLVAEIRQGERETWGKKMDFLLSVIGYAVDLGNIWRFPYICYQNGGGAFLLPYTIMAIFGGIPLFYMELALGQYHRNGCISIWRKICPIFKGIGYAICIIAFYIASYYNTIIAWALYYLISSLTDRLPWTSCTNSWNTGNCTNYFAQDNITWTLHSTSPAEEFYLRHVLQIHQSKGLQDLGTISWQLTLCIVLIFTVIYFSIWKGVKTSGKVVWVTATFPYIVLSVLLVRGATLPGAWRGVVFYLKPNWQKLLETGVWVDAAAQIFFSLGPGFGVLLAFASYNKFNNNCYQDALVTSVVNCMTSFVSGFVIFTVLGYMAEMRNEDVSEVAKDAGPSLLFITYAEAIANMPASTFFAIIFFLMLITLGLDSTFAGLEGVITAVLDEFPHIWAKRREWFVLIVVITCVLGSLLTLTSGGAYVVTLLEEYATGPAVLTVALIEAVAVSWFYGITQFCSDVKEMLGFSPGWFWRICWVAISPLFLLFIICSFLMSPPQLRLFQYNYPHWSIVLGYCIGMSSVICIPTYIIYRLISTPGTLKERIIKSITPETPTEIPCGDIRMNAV

SMILES	Ki [1]	half-life at 1 µM [2]	deltaT (Mus musculus [4])	Ki [5]	deltaT (Mus musculus [7])	deltaT (Mus musculus [9])	deltaT (Mus musculus [10])	Ki [11]	deltaT (Mus musculus [13])	deltaT (Mus musculus [14])	Ki (D(2) dopamine receptor)	deltaT (Mus musculus [17])	deltaT (Mus musculus [18])	Ki [20]	Ki [21]	deltaT (Mus musculus [24])	deltaT (Mus musculus [25])	further results
COc1ccc(-c2c(=O)n(CCCCN3CCCC(c4c[nH]c5ccc(OC)cc45)C3)c(=O)n3ccccc23)cc1 (configuration not stated)	86 nM	3.31 min	-0.2 °C	958 nM	0.2 °C	-1 °C	0 °C	690 nM	0.1 °C	-2.4 °C	11.2 µM	-0.2 °C	0.2 °C	314 nM	62 nM	–	–	deltaT (Mus musculus [3]): 0.2 °C; deltaT (Mus musculus [6]): 0.2 °C; deltaT (Mus musculus [8]): -0.5 °C; deltaT (Mus musculus [12]): -0.1 °C; deltaT (Mus musculus [15]): -0.6 °C; deltaT (Mus musculus [16]): -0.2 °C; deltaT (Mus musculus [19]): 0.3 °C; deltaT (Mus musculus [22]): 0.1 °C
O=c1c(-c2ccccc2)c2ccccn2c(=O)n1CCCCN1CCCC(c2c[nH]c3ccccc23)C1 (configuration not stated)	68 nM	6.12 min	-0.8 °C	1110 nM	-0.4 °C	-0.3 °C	0.2 °C	435 nM	0.1 °C	-0.9 °C	17.7 µM	-0.1 °C	-0.5 °C	433 nM	22 nM	0 °C	0.1 °C	Activity (Mus musculus [23]): inactive
COc1ccc(-c2c(=O)n(CCCCN3CCCC(c4c[nH]c5ccccc45)C3)c(=O)n3ccccc23)cc1 (configuration not stated)	41 nM	7.4 min	0.5 °C	1920 nM	0.4 °C	0.3 °C	0.3 °C	1710 nM	0 °C	-1.6 °C	1.13 µM	0.3 °C	0.4 °C	21 nM	42 nM	-1.4 °C	-0.7 °C	–
O=c1c(-c2ccc(F)cc2)c2ccccn2c(=O)n1CCCCN1CCCC(c2c[nH]c3ccccc23)C1 (configuration not stated)	46 nM	5.53 min	0.2 °C	1440 nM	0.4 °C	0.5 °C	0.1 °C	697 nM	0.2 °C	-0.2 °C	0.963 µM	0.4 °C	0.3 °C	435 nM	46 nM	–	–	deltaT (Mus musculus [26]): -1.2 °C; deltaT (Mus musculus [27]): -1.3 °C; deltaT (Mus musculus [28]): -1.2 °C; deltaT (Mus musculus [29]): -1.3 °C

From ChEMBL document CHEMBL4400523, “Synthesis of novel pyrido[1,2-c]pyrimidine derivatives with rigidized tryptamine moiety as potential SSRI and 5-HT1A receptor ligands” (Eur J Med Chem, 2019)
